We go through five substances from article PMC9339567 (Journal of Food and Drug Analysis, 2016).

Entries after “also recorded” stand apart in the source; their conditions may differ. Where no end group is shown, it is not given here.

The conditions of series [1]: ref 32 (Sampath Kumar et al); cited from earlier work.
For series [2] the following is noted: cited from earlier work.
For series [3] the following is noted: ref 28 (Tanzadehpanah et al); cited from earlier work.
In the next series the test system is HFLF-PI 5 cells. The series is described as follows: Cytotoxicity assay. It is filed as cell-based, human. Conditions: 0–1 mg/mL, MTT 570 nm. The method, boiled down: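 HFLF-PI 5 human lung cells were grown in RPMI with penicillin/streptomycin and 10% FBS at 37°C, 5% CO2. Cells were seeded at 1 × 10^5 cells/mL and, at 75% confluence, exposed to test compound at 0–1 mg/mL for 24, 48 or 72 hours, with PBS as control. After PBS washes, MTT (5 mg/mL stock) was added overnight at 37°C and formazan dissolved in DMSO. A570 was read and cytotoxicity % calculated relative to control.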

Series [4] is described as follows: ABTS radical scavenging activity assay. To be noted: 6 minutes incubation, absorbance 734 nm; triplicate.
The nature of series [5]: DPPH radical scavenging assay. Conditions: 15 μg/mL; absorbance 517 nm, 30 minutes in dark, room temperature; triplicate. The method, boiled down:
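Test compound at 0.007–1 mg/mL, or GSH positive control over the same range, was mixed with an equal volume of 99.5% ethanol containing 0.02% DPPH. The mixture was held 30 minutes in the dark at room temperature and A517 read, with distilled water replacing sample as control. Scavenging % = (Acontrol − Asample)/Acontrol × 100; triplicate.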

Take ACFL: the “Inhibition of the oxidation process relative to α-tocopherol” value in series [1] is “greater levels of inhibition of the oxidation process”. Regarding HGPLGPL, the “Activity against ROS and linoleic acid peroxidation” value in series [2] is “strong activity”. As to LTEQESGVPVMK, the “IC50 DPPH radical scavenging” value in series [3] was 28.6 ± 1.08 µg/mL. Regarding WESLSRLLG [WG-9], the “Effect on cell viability” value in the series with HFLF-PI 5 cells (24 hours, triplicate) is given as “no significantly effect on cell viability; also recorded: no significant cytotoxic effect”; with HFLF-PI 5 cells (48 hours, p < 0.05), “significantly reduced”; with HFLF-PI 5 cells (72 hours, p < 0.05), “significantly reduced”. Consider glutathione [GSH], for which the “IC50 ABTS radical scavenging” value in series [4] is less than 15 µg/mL. The substance further showed a DPPH-radical scavenging in series [5] of 67%.
